# ChEMBL document CHEMBL1649438, “Activities of ceftobiprole and other cephalosporins against extracellular and intracellular (THP-1 macrophages and keratinocytes) forms of methicillin-susceptible and methicillin-resistant Staphylococcus aureus” (Antimicrob Agents Chemother, 2009)
# Columns and labels:
# Staphylococcus aureus [1] = assay: Antimicrobial activity against hospital-acquired vancomycin-resistant Staphylococcus aureus VRS1 infected in human THP-1 cells assessed as change in bacterial count after 24 hrs; assay type: functional, cell-based; settings: VRS1, THP-1, 24 h
# Summary of the method: (§1)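 THP-1 macrophages infected as described previously, with a postphagocytosis inoculum of 1.5 × 10⁶ to 3.0 × 10⁶ CFU/mg cell protein. Cells were exposed 24 h to increasing extracellular antibiotic concentrations. Response is the change in log10 CFU/mg protein from the inoculum (n = 3), fitted to a Hill function. E0 and Emax were extrapolated to infinitely low and high concentrations. EC50 and static concentration (graphical interpolation) are expressed as multiples of the broth MIC at pH 5.5 or 7.4.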
# Staphylococcus aureus [2] = assay: Antimicrobial activity against Panton-valentine leucocidin-positive community-acquired methicillin-resistant Staphylococcus aureus NRS192 infected in human THP-1 cells assessed as bacterial count per mg of cell protein at high extracellular compound concentration after 24 hrs; assay type: functional
# Summary of the method: (§2)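 THP-1 human macrophages infected with S. aureus (postphagocytosis inoculum 1.5 × 10^6 to 3.0 × 10^6 CFU/mg cell protein), then incubated 24 h with increasing extracellular antibiotic concentrations. Change in log10 CFU/mg cell protein from the postphagocytosis inoculum, n = 3. Hill function fitted on log-transformed data. Low-concentration value (E0) and high-concentration value (Emax) are extrapolated. Where a pH is given, concentrations are expressed as multiples of the broth MIC at that pH.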
# Staphylococcus aureus [3] = assay: Antimicrobial activity against Panton-valentine leucocidin-positive community-acquired methicillin-resistant Staphylococcus aureus STA 44 infected in human THP-1 cells assessed as bacterial count per mg of cell protein at low extracellular compound concentration after 24 hrs; assay type: functional; summary of the method: as §2
# Staphylococcus aureus [4] = assay: Antimicrobial activity against Panton-valentine leucocidin-positive community-acquired methicillin-resistant Staphylococcus aureus STA 44 infected in human THP-1 cells assessed as bacterial count per mg of cell protein at high extracellular compound concentration after 24 hrs; assay type: functional; summary of the method: as §2
# Staphylococcus aureus [5] = assay: Antimicrobial activity against Panton-valentine leucocidin-positive community-acquired methicillin-resistant Staphylococcus aureus isolate MEH2225605 infected in human THP-1 cells assessed as bacterial count per mg of cell protein at low extracellular compound concentration after 24 hrs; assay type: functional; summary of the method: as §2
# Staphylococcus aureus [6] = assay: Bacteriostatic activity against Panton-valentine leucocidin-positive community-acquired methicillin-resistant Staphylococcus aureus NRS192 infected in human THP-1 cells assessed as change in bacterial count after 24 hrs at pH 5.5; assay type: functional; summary of the method: as §1
# Staphylococcus aureus [7] = assay: Antimicrobial activity against Panton-valentine leucocidin-positive community-acquired methicillin-resistant Staphylococcus aureus N4042228 infected in human THP-1 cells assessed as change in bacterial count after 24 hrs at pH 5.5; assay type: functional, organism-based; settings: N4042228, THP-1, 24 h; summary of the method: as §2
# Staphylococcus aureus [8] = assay: Antimicrobial activity against Panton-valentine leucocidin-positive community-acquired methicillin-resistant Staphylococcus aureus STA 44 infected in human THP-1 cells assessed as bacterial count per mg of cell protein at high extracellular compound concentration after 24 hrs at pH 5.5; assay type: functional; summary of the method: as §2
# Staphylococcus aureus [9] = assay: Antimicrobial activity against methicillin-susceptible Staphylococcus aureus […] infected in human THP-1 cells assessed as bacterial count per mg of cell protein at high extracellular compound concentration after 24 hrs at pH 7.4; assay type: functional
# Summary of the method: (§3)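 Human THP-1 macrophage-like cells were infected with S. aureus to a postphagocytosis inoculum of 1.5 × 10^6 to 3.0 × 10^6 CFU/mg cell protein. Cells were then exposed 24 h to increasing extracellular antibiotic concentrations. Response was the log10 CFU change per mg protein from the postphagocytosis inoculum, n = 3. A Hill function was fitted on log-transformed axes. E0 and Emax were extrapolated to infinitely low and high concentrations. Cs was read by graphical interpolation. Concentrations were expressed as multiples of the broth MIC at pH 5.5 or pH 7.4.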
# Staphylococcus aureus [10] = assay: Antimicrobial activity against methicillin-susceptible Staphylococcus aureus ATCC 11632 infected in human THP-1 cells assessed as change in bacterial count after 24 hrs at pH 7.4; assay type: functional, organism-based; settings: ATCC 11632, THP-1, 24 h; summary of the method: as §1
# Staphylococcus aureus [11] = assay: Bacteriostatic activity against hospital-acquired vancomycin-intermediate Staphylococcus aureus NRS126 infected in human THP-1 cells assessed as change in bacterial count after 24 hrs at pH 5.5; assay type: functional
# Staphylococcus aureus [12] = assay: Antimicrobial activity against Panton-valentine leucocidin-positive community-acquired methicillin-resistant Staphylococcus aureus NRS192 infected in human THP-1 cells assessed as bacterial count per mg of cell protein at high extracellular compound concentration after 24 hrs at pH 5.5; assay type: functional; summary of the method: as §2
# Staphylococcus aureus [13] = assay: Antimicrobial activity against methicillin-susceptible Staphylococcus aureus […] infected in human THP-1 cells assessed as bacterial count per mg of cell protein at high extracellular compound concentration after 24 hrs at pH 5.5; assay type: functional; summary of the method: as §3
# Staphylococcus aureus [14] = assay: Bacteriostatic activity against methicillin-susceptible Staphylococcus aureus […] infected in human THP-1 cells assessed as change in bacterial count after 24 hrs at pH 5.5; assay type: functional; summary of the method: as §3
# Staphylococcus aureus [15] = assay: Antimicrobial activity against hospital-acquired vancomycin-intermediate Staphylococcus aureus NRS18 infected in human THP-1 cells assessed as bacterial count per mg of cell protein at high extracellular compound concentration after 24 hrs at pH 7.4; assay type: functional; summary of the method: as §3
# Staphylococcus aureus [16] = assay: Bacteriostatic activity against hospital-acquired vancomycin-intermediate Staphylococcus aureus NRS126 infected in human THP-1 cells assessed as change in bacterial count after 24 hrs at pH 7.4; assay type: functional; summary of the method: as §1
# Staphylococcus aureus [17] = assay: Antimicrobial activity against Panton-valentine leucocidin-positive community-acquired methicillin-resistant Staphylococcus aureus NRS192 infected in human THP-1 cells assessed as bacterial count per mg of cell protein at low extracellular compound concentration after 24 hrs at pH 7.4; assay type: functional; settings: pooled result: one value given for 6 cell lines, strains, targets or settings; summary of the method: as §2
# Staphylococcus aureus [18] = assay: Ratio of MIC for hospital-acquired methicillin-resistant Staphylococcus aureus ATCC 33591 by microdilution method at pH 7.4 to ratio of MIC for hospital-acquired methicillin-resistant Staphylococcus aureus ATCC 33591 by microdilution method at pH 5.5; assay type: functional
# Summary of the method: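 MICs were determined by broth microdilution at pH 7.4 and pH 5.5. Broth was adjusted before inoculation, and pH was confirmed maintained (±0.1 unit) at the end.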
# Staphylococcus aureus [19] = assay: Antimicrobial activity against methicillin-susceptible Staphylococcus aureus ATCC 25923 infected in human keratinocytes assessed as change in bacterial count after 24 hrs; assay type: functional, organism-based; settings: ATCC 25923, 24 h
# Summary of the method: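 Primary human skin keratinocytes were grown in defined keratinocyte serum-free medium and infected with S. aureus to 1.5 × 10^6 to 3.0 × 10^6 CFU/mg cell protein. Cells were exposed 24 h to increasing extracellular concentrations. Response was the log10 CFU change from the postphagocytosis inoculum, fitted by a Hill equation with slope 1. Cs is the concentration giving CFU equal to the original inoculum, found by graphical interpolation.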
# Staphylococcus aureus [20] = assay: Antimicrobial activity against methicillin-susceptible Staphylococcus aureus NRS52 infected in human THP-1 cells assessed as bacterial count per mg of cell protein at high extracellular compound concentration after 24 hrs; assay type: functional; summary of the method: as §1
# Staphylococcus aureus [21] = assay: Antimicrobial activity against methicillin-susceptible Staphylococcus aureus NRS52 infected in human THP-1 cells assessed as change in bacterial count after 24 hrs; assay type: functional, organism-based; settings: NRS52, THP-1, 24 h; summary of the method: as §1
# Staphylococcus aureus [22] = assay: Antimicrobial activity against hospital-acquired methicillin-resistant Staphylococcus aureus ATCC 33591 infected in human THP-1 cells assessed as bacterial count per mg of cell protein at low extracellular compound concentration after 24 hrs; assay type: functional; summary of the method: as §1
compound,measurement,setting,value
Nc1nc(/C(=N/O)C(=O)N[C@@H]2C(=O)N3C(C(=O)O)=C(/C=C4\CCN([C@@H]5CCNC5)C4=O)CS[C@H]23)ns1 [CEFTOBIPROLE],EC50,Staphylococcus aureus [1],0.25 µg/mL
same,log10cfu,Staphylococcus aureus [2],-0.89
same,log10cfu,Staphylococcus aureus [3],2.82
same,log10cfu,Staphylococcus aureus [4],-1.02
same,log10cfu,Staphylococcus aureus [5],2.47
same,Activity,Staphylococcus aureus [6],1.45 × MIC
same,EC50,Staphylococcus aureus [7],0.54 × MIC
same,log10cfu,Staphylococcus aureus [8],-1.02
same,log10cfu,Staphylococcus aureus [9],-1.04
same,EC50,Staphylococcus aureus [10],0.2 × MIC
same,Activity,Staphylococcus aureus [11],1.97 multiples of MIC
same,log10cfu,Staphylococcus aureus [12],-1.02
same,log10cfu,Staphylococcus aureus [13],1.04
same,Activity,Staphylococcus aureus [14],1.19 × MIC
same,log10cfu,Staphylococcus aureus [15],-0.99
same,Activity,Staphylococcus aureus [16],0.74 ×MIC
same,log10cfu,Staphylococcus aureus [17],2.74
same,fold change (FC),Staphylococcus aureus [18],4
same,EC50,Staphylococcus aureus [19],0.35 µg/mL
same,log10cfu,Staphylococcus aureus [20],-1.01
same,EC50,Staphylococcus aureus [21],0.19 µg/mL
same,log10cfu,Staphylococcus aureus [22],2.47
